Assay results published in ChEMBL document CHEMBL4689842, “EUbOPEN Chemogenomics Library wave 1” (2021).

System: HEK-293T
Experiment: Multiplex assay against HEK293T;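 for Population Tubulin-Different-Phenotype (%): share of the cells with healthy nuclei that show this phenotype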
Assay type: toxicity, cell-based
Details: human
Summary of the method: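 Live cells were stained at seeding with Hoechst33342, BioTracker Green Microtubule Cytoskeleton Dye, MitoTracker Red and Annexin V Alexa Fluor 680, then imaged on a CQ1 microscope at 37°C and 5% CO2 after compound addition. CellPathfinder machine-learning gating split cells into Hoechst high-intensity objects or normal cells. Normal cells were split into healthy, pyknosed or fragmented nuclei, and pyknosed cells into mitotic or apoptotic. Tubulin, mitochondrial-mass and membrane-permeability phenotypes are per cents of healthy-nucleus cells.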

[1] = 12 h, 1 µM, compound concentration 1 uM, replicate 1
[2] = 12 h, 1 µM, compound concentration 1 uM, replicate 2
[3] = 12 h, 10 µM, compound concentration 10 uM, replicate 1
[4] = 12 h, 10 µM, compound concentration 10 uM, replicate 2
[5] = 24 h, 1 µM, compound concentration 1 uM, replicate 1
[6] = 24 h, 1 µM, compound concentration 1 uM, replicate 2
[7] = 24 h, 10 µM, compound concentration 10 uM, replicate 1
[8] = 24 h, 10 µM, compound concentration 10 uM, replicate 2
[9] = 48 h, 1 µM, compound concentration 1 uM, replicate 1
[10] = 48 h, 1 µM, compound concentration 1 uM, replicate 2
[11] = 48 h, 10 µM, compound concentration 10 uM, replicate 1
[12] = 48 h, 10 µM, compound concentration 10 uM, replicate 2

## CNc1cc(Oc2cc(C(=O)Nc3cc(N4CCN(C)CC4)cc(C(F)(F)F)c3)ccc2C)ncn1
[1]
  Population Apoptotic (%): 79%
  Population Fragmented Nuclei (%): 14%
  Population Healthy Nuclei (%): 13%
  Population Hoechst High Intensity Objects (%): 20%
  Population Membrane Permeable-Phenotype (%): 0%
  Population Mitochondria Different-Phenotype (%): 96%
  Population Mitotic Cells (%): 20%
  Population Normal (%): 79%
  Population Pyknosed Nuclei (%): 72%
  Population Tubulin-Different-Phenotype (%): 89%
  Total Cell Count: 263
[2]
  Population Apoptotic (%): 41%
  Population Fragmented Nuclei (%): 8%
  Population Healthy Nuclei (%): 21%
  Population Hoechst High Intensity Objects (%): 6%
  Population Membrane Permeable-Phenotype (%): 2%
  Population Mitochondria Different-Phenotype (%): 69%
  Population Mitotic Cells (%): 58%
  Population Normal (%): 93%
  Population Pyknosed Nuclei (%): 70%
  Population Tubulin-Different-Phenotype (%): 76%
  Total Cell Count: 213
[3]
  Population Apoptotic (%): 86%
  Population Fragmented Nuclei (%): 17%
  Population Healthy Nuclei (%): 3%
  Population Hoechst High Intensity Objects (%): 21%
  Population Membrane Permeable-Phenotype (%): 0%
  Population Mitochondria Different-Phenotype (%): 100%
  Population Mitotic Cells (%): 13%
  Population Normal (%): 78%
  Population Pyknosed Nuclei (%): 80%
  Population Tubulin-Different-Phenotype (%): 83%
  Total Cell Count: 256
[4]
  Population Apoptotic (%): 98%
  Population Fragmented Nuclei (%): 5%
  Population Healthy Nuclei (%): 4%
  Population Hoechst High Intensity Objects (%): 14%
  Population Mitotic Cells (%): 1%
  Population Normal (%): 85%
  Population Pyknosed Nuclei (%): 89%
  Population Tubulin-Different-Phenotype (%): 60%
  Total Cell Count: 127
[5]
  Population Apoptotic (%): 73%
  Population Fragmented Nuclei (%): 18%
  Population Healthy Nuclei (%): 12%
  Population Hoechst High Intensity Objects (%): 21%
  Population Membrane Permeable-Phenotype (%): 0%
  Population Mitochondria Different-Phenotype (%): 96%
  Population Mitotic Cells (%): 26%
  Population Normal (%): 78%
  Population Pyknosed Nuclei (%): 69%
  Population Tubulin-Different-Phenotype (%): 81%
  Total Cell Count: 269
[6]
  Population Apoptotic (%): 41%
  Population Fragmented Nuclei (%): 12%
  Population Healthy Nuclei (%): 36%
  Population Hoechst High Intensity Objects (%): 5%
  Population Membrane Permeable-Phenotype (%): 1%
  Population Mitochondria Different-Phenotype (%): 63%
  Population Mitotic Cells (%): 58%
  Population Normal (%): 94%
  Population Pyknosed Nuclei (%): 51%
  Population Tubulin-Different-Phenotype (%): 70%
  Total Cell Count: 284
[7]
  Population Apoptotic (%): 88%
  Population Fragmented Nuclei (%): 15%
  Population Healthy Nuclei (%): 0%
  Population Hoechst High Intensity Objects (%): 26%
  Population Membrane Permeable-Phenotype (%): 0%
  Population Mitochondria Different-Phenotype (%): 100%
  Population Mitotic Cells (%): 11%
  Population Normal (%): 73%
  Population Pyknosed Nuclei (%): 84%
  Population Tubulin-Different-Phenotype (%): 100%
  Total Cell Count: 264
[8]
  Population Apoptotic (%): 97%
  Population Fragmented Nuclei (%): 6%
  Population Healthy Nuclei (%): 3%
  Population Hoechst High Intensity Objects (%): 18%
  Population Mitotic Cells (%): 2%
  Population Normal (%): 81%
  Population Pyknosed Nuclei (%): 89%
  Population Tubulin-Different-Phenotype (%): 75%
  Total Cell Count: 126
[9]
  Population Apoptotic (%): 68%
  Population Fragmented Nuclei (%): 24%
  Population Healthy Nuclei (%): 21%
  Population Hoechst High Intensity Objects (%): 18%
  Population Membrane Permeable-Phenotype (%): 1%
  Population Mitochondria Different-Phenotype (%): 76%
  Population Mitotic Cells (%): 31%
  Population Normal (%): 81%
  Population Pyknosed Nuclei (%): 54%
  Population Tubulin-Different-Phenotype (%): 74%
  Total Cell Count: 297
[10]
  Population Apoptotic (%): 40%
  Population Fragmented Nuclei (%): 14%
  Population Healthy Nuclei (%): 65%
  Population Hoechst High Intensity Objects (%): 4%
  Population Membrane Permeable-Phenotype (%): 6%
  Population Mitochondria Different-Phenotype (%): 25%
  Population Mitotic Cells (%): 59%
  Population Normal (%): 95%
  Population Pyknosed Nuclei (%): 19%
  Population Tubulin-Different-Phenotype (%): 51%
  Total Cell Count: 421
[11]
  Population Apoptotic (%): 91%
  Population Fragmented Nuclei (%): 32%
  Population Healthy Nuclei (%): 1%
  Population Hoechst High Intensity Objects (%): 29%
  Population Membrane Permeable-Phenotype (%): 0%
  Population Mitochondria Different-Phenotype (%): 100%
  Population Mitotic Cells (%): 8%
  Population Normal (%): 70%
  Population Pyknosed Nuclei (%): 66%
  Population Tubulin-Different-Phenotype (%): 33%
  Total Cell Count: 273
[12]
  Population Apoptotic (%): 98%
  Population Fragmented Nuclei (%): 7%
  Population Healthy Nuclei (%): 5%
  Population Hoechst High Intensity Objects (%): 26%
  Population Membrane Permeable-Phenotype (%): 20%
  Population Mitotic Cells (%): 1%
  Population Normal (%): 73%
  Population Pyknosed Nuclei (%): 87%
  Population Tubulin-Different-Phenotype (%): 80%
  Total Cell Count: 131

## COc1ccc(S(=O)(=O)N(CCO)c2ccccc2CN(C)C/C=C/c2ccc(Cl)cc2)cc1.O=P(O)(O)O
[1]
  Population Apoptotic (%): 42%
  Population Fragmented Nuclei (%): 11%
  Population Healthy Nuclei (%): 28%
  Population Hoechst High Intensity Objects (%): 16%
  Population Membrane Permeable-Phenotype (%): 6%
  Population Mitochondria Different-Phenotype (%): 79%
  Population Mitotic Cells (%): 57%
  Population Normal (%): 83%
  Population Pyknosed Nuclei (%): 59%
  Population Tubulin-Different-Phenotype (%): 87%
  Total Cell Count: 585
[2]
  Population Apoptotic (%): 35%
  Population Fragmented Nuclei (%): 1%
  Population Healthy Nuclei (%): 67%
  Population Hoechst High Intensity Objects (%): 7%
  Population Membrane Permeable-Phenotype (%): 3%
  Population Mitochondria Different-Phenotype (%): 90%
  Population Mitotic Cells (%): 64%
  Population Normal (%): 92%
  Population Pyknosed Nuclei (%): 30%
  Population Tubulin-Different-Phenotype (%): 90%
  Total Cell Count: 929
[3]
  Population Apoptotic (%): 14%
  Population Fragmented Nuclei (%): 11%
  Population Healthy Nuclei (%): 67%
  Population Hoechst High Intensity Objects (%): 8%
  Population Membrane Permeable-Phenotype (%): 6%
  Population Mitochondria Different-Phenotype (%): 9%
  Population Mitotic Cells (%): 85%
  Population Normal (%): 91%
  Population Pyknosed Nuclei (%): 21%
  Population Tubulin-Different-Phenotype (%): 25%
  Total Cell Count: 633
[4]
  Population Apoptotic (%): 13%
  Population Fragmented Nuclei (%): 6%
  Population Healthy Nuclei (%): 87%
  Population Hoechst High Intensity Objects (%): 3%
  Population Mitochondria Different-Phenotype (%): 21%
  Population Mitotic Cells (%): 86%
  Population Normal (%): 96%
  Population Pyknosed Nuclei (%): 6%
  Population Tubulin-Different-Phenotype (%): 36%
  Total Cell Count: 1412
[5]
  Population Apoptotic (%): 61%
  Population Fragmented Nuclei (%): 13%
  Population Healthy Nuclei (%): 25%
  Population Hoechst High Intensity Objects (%): 18%
  Population Membrane Permeable-Phenotype (%): 7%
  Population Mitochondria Different-Phenotype (%): 81%
  Population Mitotic Cells (%): 38%
  Population Normal (%): 81%
  Population Pyknosed Nuclei (%): 60%
  Population Tubulin-Different-Phenotype (%): 85%
  Total Cell Count: 551
[6]
  Population Apoptotic (%): 43%
  Population Fragmented Nuclei (%): 1%
  Population Healthy Nuclei (%): 59%
  Population Hoechst High Intensity Objects (%): 10%
  Population Membrane Permeable-Phenotype (%): 2%
  Population Mitochondria Different-Phenotype (%): 95%
  Population Mitotic Cells (%): 56%
  Population Normal (%): 89%
  Population Pyknosed Nuclei (%): 38%
  Population Tubulin-Different-Phenotype (%): 77%
  Total Cell Count: 913
[7]
  Population Apoptotic (%): 17%
  Population Fragmented Nuclei (%): 8%
  Population Healthy Nuclei (%): 80%
  Population Hoechst High Intensity Objects (%): 6%
  Population Membrane Permeable-Phenotype (%): 10%
  Population Mitochondria Different-Phenotype (%): 8%
  Population Mitotic Cells (%): 82%
  Population Normal (%): 93%
  Population Pyknosed Nuclei (%): 11%
  Population Tubulin-Different-Phenotype (%): 31%
  Total Cell Count: 745
[8]
  Population Apoptotic (%): 5%
  Population Fragmented Nuclei (%): 15%
  Population Hoechst High Intensity Objects (%): 2%
  Population Mitotic Cells (%): 94%
  Population Normal (%): 97%
  Population Pyknosed Nuclei (%): 4%
  Population Tubulin-Different-Phenotype (%): 37%
  Total Cell Count: 2203
